Compound activity deposited in PubChem by several laboratories.
WT yeast gro inh: growth inhibition of WT yeast, mitochondrial fusion screen; mitochondrial fusion phenotypic screen, WT strain; inhibition, % at 10 µM; 190,000 tested, 2.1% active; in the data active = inhibition above about 58%; tested in S. cerevisiae
Beta cell apopt: blocks beta cell apoptosis. INS-1E cytokine-induced death, ATP luminescence, 48 h; percent of positive-control rescue, neutral wells zero. protection from apoptosis, % (concentration not given with the values). 300,000 tested, 0.8% active;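 active = Every replicate reaches about 75%, or at least half do and their mean reaches it too, limit read from the data; inconclusive = At least half of replicates reach the limit but their mean does not; inactive = Under half of replicates reach the limit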;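 also: 0% = cytokine-treated negative control wells and 100% = positive control rescue; higher means more ATP so stronger rescue from cytokine killing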
CSC inhib: blocks cancer stem cells. cancer stem cell-like cells viability, luminescence. inhibition, % at 7.5 µM. 300,000 tested, 1.1% active. AID 2717; in the data active = inhibition above about 75%; inconclusive = no clear call, values can overlap the other calls; tested in HMLE shEcad cells
T cruzi inh: blocks replication of Trypanosoma cruzi; T. cruzi beta-gal in NIH3T3, luminescence, 90 h; inhibition, % (concentration not given with the values); 300,000 tested, 1.4% active;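 active = mean inhibition across valid replicates above about 55%, limit read from the data; inconclusive = mean below that limit but half or more replicates reach it; inactive = mean below it, under half of replicates reach it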;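 also: signal also drops with host cell toxicity which is not excluded here; 0% = plate median of DMSO wells and 100% = zero luminescence signal; higher percent means less beta-gal luminescence so fewer parasites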
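System: mouse NIH/3T3 fibroblasts infected with β-gal-expressing T. cruzi Tulahuen C4 / Input: NIH/3T3 cells, 5,000 per well / Buffer or medium: Low-serum DMEM with 2% FBS / Probe or stimulus: 5000 reporter trypomastigotes per well / Schedule: ≥90 h infection period, 3 h prior cell attachment / Measured by: GalScreen luminescence, 60 min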
Efflux pump mplx: inhibitors of Candida antifungal efflux pumps expressed in yeast | S. cerevisiae Candida pump triplex, Nile Red efflux | 330,000 tested, 0.44% active | AID 485275 | inhibition, % at 10 µM;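 active = plate passing quality check with inhibition over a set limit, or well fluorescence over plate mean plus 4 SD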;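 also: Nile Red retained in pooled yeast measured as flow cytometry median fluorescence; 0% = buffer negative control and 100% = Enniatin B positive control; higher means more Nile Red kept so more efflux inhibition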
SUMO Mot1 rescue: inhibitors of SUMOylation pathway: yeast Mot1-301 growth rescue. S. cerevisiae Mot1-301 growth rescue, ATP luminescence, 38.5C; percent above DMSO median, 100 means doubled. growth rescue, % at 18.8 µM. 320,000 tested, 1% active. AID 2716;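 active = every valid replicate shows activation above 250% relative to neutral control wells; inactive = the rest, any valid replicate at or below 250%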;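 also: OY570 slx delta 5 strain wells were the positive control but not used for scaling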
The depositor's hits bear a star; ? = inconclusive; . = no result given. The list is not random: actives were taken first. Their share in the collection is about 4.8%.

SMILES | WT yeast gro inh | Beta cell apopt | CSC inhib | T cruzi inh | Efflux pump mplx | SUMO Mot1 rescue
Cn1nc(C(F)(F)F)c(C(=O)Nc2ccc(F)cc2F)c1Oc1cccc(Cl)c1 | -2.0 | -1.7 | 1.2 | 4.3 | -0.2 | 6.6
Cc1cc(Nc2nc(Cl)c(Cl)cc2Cl)n(-c2ccccc2)n1 | 65.3* | -7.1 | 99.4* | 10.4 | -0.3 | -4.4
Cc1ccc(S(=O)(=O)c2cnc(-c3ccccc3)nc2N2CCCCC2)cc1 | 44.6 | 5.2 | 15.7 | 28.5 | 0.0 | -18.9
Clc1ccc(/C=C/c2nc3ccccc3[nH]2)c(Cl)c1 | 8.9 | 44.7 | -17.9 | 58.2* | 0.0 | 37.2
O=C(O)c1cc(NN=C2c3ccccc3-c3ccccc32)ccc1Cl | . | -6.6 | 41.3 | 1.1 | -0.2 | -5.0
CCOC(=O)N1CCC(NC(=O)CCC(=O)N2CC(C)Oc3ccc(Cl)cc32)CC1 (stereo unspecified) | 6.1 | 4.4 | -17.4 | -12.1 | 0.1 | .
COC(=O)[C@H](Cc1ccccc1)N(Cc1ccccc1)S(=O)(=O)N(Cc1ccccc1)[C@@H](Cc1ccccc1)C(=O)OC | . | 118.7* | -1.4 | . | 0.4 | 2.5
CN1CCN(c2ccc(S(=O)(=O)N3CCCCC3)cc2[N+](=O)[O-])CC1 | -4.5 | -3.2 | 12.5 | 68.0* | -0.1 | 20.8
COC(=O)N/N=C(\C)c1ccc(-n2ccnc2)cc1 | -10.0 | 1.1 | -9.7 | -17.2 | 0.1 | -8.6
CCC(C)c1ccc(OCCn2ccnc2)cc1 (stereo unspecified) | 70.8* | 2.3 | 17.5 | 26.1 | 0.7 | 19.4
COc1ccc(Cn2c(-c3ccc(Br)cc3)c[n+]3ccccc23)cc1 | 62.5* | 57.5 | 17.4 | 70.5* | 0.0 | -17.5
CCOC(=O)C1=CN(c2cccc(F)c2)C=C(C(=O)OCC)C1c1cc(OC)c(O)c([N+](=O)[O-])c1 | 87.8* | . | . | 10.8 | -0.1 | 3.6
CCCCn1c(N)c(N(CCC(C)C)C(=O)C2=NN(c3cc(C)ccc3C)C(=O)CC2)c(=O)[nH]c1=O | . | -3.3 | 10.7 | -0.9 | -0.1 | -2.4
COc1cccc(/C=N/NC(=O)c2c(C)nc3ccc(Br)cn23)c1O | -3.1 | 81.6* | 89.3* | 69.3* | 0.0 | -9.3
COc1ccc(OC)c(NC(=O)CSc2nnc(-c3ccncc3)s2)c1 | . | . | -1.3 | -0.7 | 0.1 | 64.3
O=[N+]([O-])c1ccc(Nc2nc(N/N=C/c3cccc(F)c3)nc(N3CCCC3)n2)cc1 | 26.1 | 23.8 | -1.6 | 32.9 | -0.1 | -8.1
Cc1nn(Cc2cccc(Oc3ccccc3)c2)c(C)c1NC(=O)NC12CC3CC(CC(C3)C1)C2 | 16.9 | 12.2 | 17.7 | 56.6* | 4.9 | -9.7
COc1ccc(OC)c(Nc2c3ccccc3nc3ccccc23)c1 | . | 22.0 | ? | 43.0 | -0.1 | 11.8
O=C(CN(C1CC1)S(=O)(=O)c1ccc(S(=O)(=O)NC2CCCCC2)cc1)Nc1ccccc1 | 14.7 | . | . | . | . | .
Fc1ccccc1-c1cc2ncccc2cn1 | . | 0.7 | 4.0 | . | -0.5 | 18.6
O=c1c2ccccc2[nH]c(=S)n1CCN1CCCC1 | 2.9 | -4.5 | -7.3 | 2.5 | 0.0 | 0.8
Cc1ccc(N(C)S(=O)(=O)c2cc(-c3cnc(C4CC4)o3)ccc2C)cc1 | . | 2.2 | 39.6 | 38.6 | 0.1 | 37.2
CCOc1cc(C)c(Cl)cc1S(=O)(=O)n1ccnc1 | -5.5 | -3.9 | 1.5 | 71.6* | -0.1 | -2.0
O=C(Oc1ccc2cc(Br)ccc2c1)N1CCCCCC1 | 67.9* | 23.7 | -1.4 | 40.3 | 0.4 | -17.6
COc1cc(-c2nc(-c3ccc4c(c3)-c3ccccc3S4(=O)=O)c(-c3ccccc3)[nH]2)cc(OC)c1OC | 10.1 | 26.4 | 14.5 | 58.7* | 0.0 | -6.6
SMILES | WT yeast gro inh | Beta cell apopt | CSC inhib | T cruzi inh | Efflux pump mplx | SUMO Mot1 rescue
COc1ccc2nc(NC(=O)c3cccc(OCc4c(C)noc4C)c3)sc2c1 | 73.5* | 36.7 | 68.5 | 34.6 | -0.1 | 141.3
COc1ccc(Nc2oc(COc3ccc(Cl)cc3)nc2C#N)cc1 | -15.4 | 2.9 | 28.9 | 37.6 | 0.1 | 15.0
O=C(CCC1CCCN(Cc2cccc3c2OCO3)C1)NCc1ccc(F)c(F)c1 (stereo unspecified) | 10.5 | -4.5 | . | 62.1* | 0.0 | 2.3
COc1ccc(NC(=O)Nc2cccc(C(F)(F)F)c2)cn1 | 26.5 | 1.1 | 15.1 | 11.1 | 0.3 | 26.1
Cc1cc(C)nc(Nc2nc(-c3ccccc3)cs2)n1 | . | 6.8 | 6.8 | 7.0 | 0.2 | -22.8
Cc1ccc(S(=O)(=O)c2c(C)cc(C)nc2Oc2cccc(C)c2C)cc1 | 66.3* | -3.6 | 23.1 | . | 0.1 | 18.3
COc1ccc2sc(N3C(=O)C4CC=C(C)CC4C3=O)nc2c1 (stereo unspecified) | -4.2 | -1.3 | -14.3 | -3.4 | 0.4 | 12.3
COc1ccc(CCN(Cc2cccs2)S(=O)(=O)c2ccc(S(=O)(=O)N(C)C3CCCCC3)cc2)cc1OC | 15.2 | . | -3.3 | 61.1* | 0.0 | 225.5
COc1ccc2c(c1O)C(=O)c1ccccc1C2=O | 12.6 | -1.6 | 6.6 | 7.2 | 0.0 | -4.6
Oc1cccc(NC(=S)Nc2ccc(SC(F)F)cc2)c1 | 47.8 | 3.0 | -2.4 | -3.8 | -0.2 | -11.8
COC(=O)c1c(NC(=O)CN2CCC3(O)CCCCC3C2c2ccc(OC)cc2OC)sc(C)c1C (stereo unspecified) | 59.3* | -3.7 | 22.1 | 12.1 | -0.5 | 32.0
CCN(C1CCCCC1)S(=O)(=O)c1ccc(S(=O)(=O)NCc2ccncc2)cc1 | -16.3 | 102.6* | 17.3 | -36.1 | -0.3 | 5.6
COC(=O)c1cnn(-c2ccc(Cl)cc2)c1/C=N/NC(N)=S | . | -5.0 | 2.0 | -41.0 | -0.2 | 4.4
Cc1ccc(SCc2ccc(C(=O)N3CCCC3)cc2)cc1 | 28.6 | 1.0 | 12.9 | 2.1 | -0.2 | 14.4
Cc1cc(=O)oc(C)c1C(=O)Nc1cccc2nonc12 | 11.9 | -1.2 | -7.6 | 0.5 | 0.0 | 323.7*
CCCCOCCCNC(=S)Nc1ccc(S(=O)(=O)N2CCOCC2)cc1 | . | 3.5 | 3.9 | 5.6 | 0.1 | -11.7
CCCCCCn1c2c(c(=N)c3c1CCC3)CCC2 | 36.9 | 108.6* | 25.5 | 83.8* | 0.1 | 11.6
O=C(CN(Cc1ccccc1F)S(=O)(=O)c1ccc(Cl)cc1)NCCC1=CCCCC1 | 6.2 | 20.7 | 31.2 | 45.2 | 0.2 | -8.6
CC(NC(=S)NCCCN1CCOCC1)C1CC2CCC1C2 (stereo unspecified) | 59.4* | . | . | . | . | .
COc1ccccc1N/C=C1/Sc2cc(Cl)ccc2NC1=O | -8.6 | 0.9 | 3.6 | 9.9 | 0.1 | -1.8
CC(NS(=O)(=O)c1cccc(C(=O)NCc2ccncc2)c1)c1ccccc1 (stereo unspecified) | . | -3.5 | . | . | 0.1 | 0.8
COc1cnc(-c2ccccn2)nc1Oc1ccc(Cl)c2ccccc12 | -5.0 | 97.4* | 55.4 | 37.7 | -0.1 | .
CCc1ccc(CNCc2cccs2)cc1 | -9.7 | 7.6 | 5.1 | -11.2 | -0.1 | 4.9
